Data from paper PMC3799459 (Nucleic Acids Research, 2013).
Values belong to the molecule of their own block, whether it stands above or below them.

Tests used:
M.SssI = M.SssI (Spiroplasma monobiae, UniProt P15840); assay: M.SssI Flashplate SPA inhibition assay; format: biochemical, bacterial
Procedure, shortened: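 Purchased M.SssI at 100 nM with 0.3 µM biotinylated non-methylated duplex and 1 µM SAM/[methyl-3H]SAM mix (3:1) in 1X NEBuffer 2; test compound ≤1% DMSO; 1 h at 37°C. Stopped in streptavidin Flashplate with 20 µM SAH, Tris-HCl pH 7.4; 1 h RT binding, Tween washes, scintillation cpm. %inhibition vs no-enzyme and no-compound controls; sigmoidal fit; two experiments in duplicate.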

human DNMT3A (DNMT3A-C) = human DNMT3A (DNMT3A-C) (Homo sapiens, UniProt Q9Y6K1); assay: DNMT3A Flashplate SPA inhibition assay; format: biochemical
DNMT1 [1] = target: T1, DNMT1 (Homo sapiens, UniProt P26358); assay: SAM-competition assay on DNMT1; format: biochemical; details: SAM 0.5-15 µM, DNA duplex 1.0 µM, inhibitor IC10 to IC80
Procedure, shortened: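 DNMT1 Flashplate SPA in HEPES pH 7.2 buffer, 37°C, 2 h. [methyl-3H]SAM (0.6 TBq/mmol, isotopic dilution 1*:1) varied 0.5–15 µM at fixed 1.0 µM biotinylated DNA duplex. Test compound adjusted from IC10 to IC80 for each SAM level. IC50 at each SAM concentration from sigmoidal variable-slope fit; apparent kinetic constants per compound concentration by Michaelis–Menten fitting.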

DNMT1 [2] = target: T1, DNMT1; assay: DNA-competition assay on DNMT1; format: biochemical; details: DNA duplex 0.05-1.0 µM, SAM 15 µM (1*:2), inhibitor IC10 to IC80
Procedure, shortened: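 Streptavidin Flashplate SPA with DNMT1 in HEPES pH 7.2 reaction buffer (EDTA, KCl, BSA), 37°C for 2 h. Biotinylated DNA duplex varied 0.05–1.0 µM; [methyl-3H]SAM (0.6 TBq/mmol) fixed at 15 µM, isotopic dilution 1*:2. Test compound adjusted from IC10 to IC80 at each DNA level. IC50 per DNA concentration from sigmoidal variable-slope fit; apparent kinetic constants from Michaelis–Menten fits at each compound concentration.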

DNMT1 [3] = target: T1, DNMT1; assay: DMSO tolerance of the DNMT1 Flashplate assay; format: biochemical
DNMT1 [4] = target: T1, DNMT1; assay: Km determination of DNMT1 substrates; format: biochemical; details: read-out: Km of DNA for DNMT1; DNA 0.05-1.0 µM, 15 µM SAM

T1 sequence (P26358 whole entry): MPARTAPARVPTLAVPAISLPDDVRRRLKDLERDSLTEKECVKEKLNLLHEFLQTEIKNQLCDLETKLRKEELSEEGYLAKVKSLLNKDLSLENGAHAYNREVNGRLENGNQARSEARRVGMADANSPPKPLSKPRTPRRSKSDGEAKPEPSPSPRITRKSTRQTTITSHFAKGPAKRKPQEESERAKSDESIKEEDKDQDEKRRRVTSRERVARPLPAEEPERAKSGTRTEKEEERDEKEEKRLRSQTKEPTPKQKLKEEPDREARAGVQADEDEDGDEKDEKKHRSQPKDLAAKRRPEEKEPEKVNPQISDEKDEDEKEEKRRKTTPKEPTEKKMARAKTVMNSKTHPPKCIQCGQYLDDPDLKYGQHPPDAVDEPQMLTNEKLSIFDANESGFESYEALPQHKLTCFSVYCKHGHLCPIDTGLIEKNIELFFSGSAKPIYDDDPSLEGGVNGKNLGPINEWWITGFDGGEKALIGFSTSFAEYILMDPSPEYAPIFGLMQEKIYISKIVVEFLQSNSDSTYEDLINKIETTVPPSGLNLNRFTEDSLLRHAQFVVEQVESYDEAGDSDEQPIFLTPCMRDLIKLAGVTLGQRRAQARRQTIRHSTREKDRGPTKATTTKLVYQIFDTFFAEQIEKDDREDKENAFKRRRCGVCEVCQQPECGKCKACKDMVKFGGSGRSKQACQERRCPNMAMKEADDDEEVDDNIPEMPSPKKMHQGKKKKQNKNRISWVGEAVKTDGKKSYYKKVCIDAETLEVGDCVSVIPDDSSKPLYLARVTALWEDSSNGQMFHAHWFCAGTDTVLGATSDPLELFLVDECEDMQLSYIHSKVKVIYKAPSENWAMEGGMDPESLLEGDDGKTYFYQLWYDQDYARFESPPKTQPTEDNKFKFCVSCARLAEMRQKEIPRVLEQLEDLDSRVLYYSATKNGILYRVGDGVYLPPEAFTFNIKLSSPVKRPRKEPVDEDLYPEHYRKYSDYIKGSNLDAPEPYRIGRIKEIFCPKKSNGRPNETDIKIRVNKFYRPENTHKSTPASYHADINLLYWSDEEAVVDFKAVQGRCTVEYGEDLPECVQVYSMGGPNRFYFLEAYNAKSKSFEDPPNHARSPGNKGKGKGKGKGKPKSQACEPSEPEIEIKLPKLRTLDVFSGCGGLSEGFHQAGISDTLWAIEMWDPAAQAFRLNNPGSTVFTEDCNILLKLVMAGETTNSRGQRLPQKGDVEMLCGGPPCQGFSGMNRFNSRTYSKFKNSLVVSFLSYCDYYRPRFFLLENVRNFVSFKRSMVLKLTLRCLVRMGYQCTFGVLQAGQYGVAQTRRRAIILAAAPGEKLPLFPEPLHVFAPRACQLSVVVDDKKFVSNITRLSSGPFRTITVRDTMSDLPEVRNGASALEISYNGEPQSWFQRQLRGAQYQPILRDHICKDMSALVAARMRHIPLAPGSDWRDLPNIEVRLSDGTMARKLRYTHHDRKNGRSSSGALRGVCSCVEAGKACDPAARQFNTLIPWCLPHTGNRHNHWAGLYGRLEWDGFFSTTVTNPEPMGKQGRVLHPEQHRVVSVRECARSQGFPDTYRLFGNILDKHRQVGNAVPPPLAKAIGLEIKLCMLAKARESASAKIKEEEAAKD
Chain of human DNMT3A (DNMT3A-C) (Q9Y6K1 624-912): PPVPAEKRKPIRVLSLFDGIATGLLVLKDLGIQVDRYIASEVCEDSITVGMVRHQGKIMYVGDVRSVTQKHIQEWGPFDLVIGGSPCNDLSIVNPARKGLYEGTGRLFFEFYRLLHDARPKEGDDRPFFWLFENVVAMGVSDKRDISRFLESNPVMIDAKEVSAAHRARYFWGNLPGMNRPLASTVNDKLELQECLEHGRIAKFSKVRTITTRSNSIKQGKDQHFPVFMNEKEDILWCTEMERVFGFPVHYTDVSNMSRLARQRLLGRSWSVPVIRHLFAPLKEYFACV
Chain of M.SssI (P15840 whole entry): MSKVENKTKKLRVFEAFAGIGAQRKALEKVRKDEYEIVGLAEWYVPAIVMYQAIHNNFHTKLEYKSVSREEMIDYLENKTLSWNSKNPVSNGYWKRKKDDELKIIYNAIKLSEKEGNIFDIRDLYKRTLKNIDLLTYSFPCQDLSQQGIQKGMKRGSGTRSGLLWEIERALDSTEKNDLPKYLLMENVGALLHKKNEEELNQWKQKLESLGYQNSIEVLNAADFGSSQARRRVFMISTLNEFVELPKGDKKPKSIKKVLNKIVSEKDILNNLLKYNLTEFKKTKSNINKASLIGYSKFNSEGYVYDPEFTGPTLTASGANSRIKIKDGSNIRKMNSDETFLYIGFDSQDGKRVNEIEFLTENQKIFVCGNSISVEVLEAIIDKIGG

Molecule: C[S+](C)[O-] [DMSO]
- Stimulation of DNMT1 activity (DNMT1 [3]; 1 to 10% (v/v) DMSO): < 10%
- Effect on DNMT1 activity (DNMT1 [3]; 15 to 50% (v/v) DMSO): inhibition

B1: DNA: biotinylated hemimethylated DNA duplex with 8 CpG, substrate of DNMT1 (Table 1) (nucleic acid)
sense: GATCGCCGATGCGCGAATCGCGATCGATGCGAT
antisense: ATCGCATCGATCGCGATTCGCGCATCGGCGATC
modifications: biotin; hemimethylated CpG; printed: 5′-GATmCGCmCGATGmCGmCGAATmCGmCGATmCGATGmCGAT
- Km (DNMT1 [4]): ~0.27 µM

Continued, values first:

- IC50 (M.SssI): 45 ± 7 µM
- IC50 (human DNMT3A (DNMT3A-C)): 1.8 ± 0.6 µM
- Mechanism of inhibition towards SAM (DNMT1 [1]): SAM-competitive
- Mechanism of inhibition towards DNA (DNMT1 [2]): uncompetitive inhibition
Molecule: Nc1ncnc2c1ncn2[C@@H]1O[C@H](C[C@@H](N)CC[C@H](N)C(=O)O)[C@@H](O)[C@H]1O [Sinefungin]

- Mechanism of inhibition towards SAM (DNMT1 [1]): SAM non-competitive inhibitor
- Mechanism of inhibition towards DNA (DNMT1 [2]): uncompetitive behavior
Molecule: O=C1c2ccccc2OC(c2ccccc2)C1(Cl)[N+](=O)[O-] (stereo not drawn) [Compound 47, 3-chloro-3-nitroflavanone]
